Legend:
Histone deacetylase = assay: Inhibition of HDAC in human HeLa-S3 cell lysates preincubated for 15 mins followed by HDAC-Glo substrate addition measured after 35 mins by fluorimetric method; type: protein assay
[1] = molecular target: Histone deacetylase 3 (Homo sapiens) (UniProt O15379); assay: Inhibition of HDAC3 in human HeLa-S3 cell lysates assessed as remaining activity at 2 x 10^-5 M preincubated for 15 mins followed by HDAC-Glo substrate addition measured after 30 to 40 mins by […] relative to control
How it was run: (§1)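 Antibody-capture (ELISA-type) assay: HDAC antibody coated in carbonate/bicarbonate buffer pH 9.4, wells blocked with 5% milk in TBST. HeLa-S3 lysate added at 1 mg/mL for HDAC3, 1 h at 4 °C, then washed. Inhibitor in DMSO preincubated 15 min at RT in HDAC-Glo buffer. HDAC-Glo reagent added, luminescence read after 30-40 min. Concentrations are final. Background = no-antibody well; activity given as % of DMSO control.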

[2] = molecular target: Histone deacetylase 3 (Homo sapiens) (UniProt O15379); assay: Inhibition of HDAC3 in human HeLa-S3 cell lysates assessed as remaining activity at 4 x 10^-5 M preincubated for 15 mins followed by HDAC-Glo substrate addition measured after 30 to 40 mins by […] relative to control; how it was run: as §1
[3] = molecular target: Histone deacetylase 2 (Homo sapiens) (UniProt Q92769); assay: Inhibition of HDAC2 in human HeLa-S3 cell lysates assessed as remaining activity at 8 x 10^-5 M preincubated for 15 mins followed by HDAC-Glo substrate addition measured after 30 to 40 mins by […] relative to control
How it was run: (§2)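 Same antibody-capture format as the other class I isoforms. HeLa-S3 lysate added at 100 μg/mL for HDAC1 and HDAC2, 1 h at 4 °C, then washed. Inhibitor in DMSO preincubated 15 min at RT; HDAC-Glo reagent added and luminescence read after 30-40 min. Concentrations are final. Signal corrected against a well without antibody; activity expressed as % of DMSO control.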

[4] = molecular target: Histone deacetylase 2 (Homo sapiens) (UniProt Q92769); assay: Inhibition of HDAC2 in human HeLa-S3 cell lysates assessed as remaining activity at 4 x 10^-5 M preincubated for 15 mins followed by HDAC-Glo substrate addition measured after 30 to 40 mins by […] relative to control; how it was run: as §2
[5] = molecular target: Histone deacetylase 2 (Homo sapiens) (UniProt Q92769); assay: Inhibition of HDAC2 in human HeLa-S3 cell lysates assessed as remaining activity at 2 x 10^-5 M preincubated for 15 mins followed by HDAC-Glo substrate addition measured after 30 to 40 mins by fluorimetric method relative to control; how it was run: as §2
[6] = molecular target: Histone deacetylase 1 (Homo sapiens) (UniProt Q13547); assay: Inhibition of HDAC1 in human HeLa-S3 cell lysates assessed as remaining activity at 2 x 10^-5 M preincubated for 15 mins followed by HDAC-Glo substrate addition measured after 30 to 40 mins by […] relative to control
How it was run: (§3)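 HDAC1 was captured from HeLa-S3 lysate (100 μg/mL) onto wells precoated with anti-HDAC1 antibody (10 μg/mL, carbonate buffer pH 9.4) and milk-blocked, 1 h at 4 °C, then washed. Inhibitor in DMSO was added in HDAC-Glo buffer for 15 min at room temperature. HDAC-Glo reagent was added and luminescence read after 30-40 min. Concentrations are final. No-antibody background subtracted; % of DMSO control.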

[7] = molecular target: Histone deacetylase 3 (Homo sapiens) (UniProt O15379); assay: Inhibition of HDAC3 in human HeLa-S3 cell lysates assessed as remaining activity at 1 x 10^-5 M preincubated for 15 mins followed by HDAC-Glo substrate addition measured after 30 to 40 mins by […] relative to control; how it was run: as §1
[8] = molecular target: Histone deacetylase (Homo sapiens) (UniProt Q13547+O15379+Q9UBN7+Q92769+Q9UQL6+Q8WUI4+Q9BY41+Q96DB2+P56524+Q9UKV0+Q969S8); assay: Inhibition of HDAC in human HeLa-S3 cell lysates assessed as residual activity at 1.25 x 10^-5 M preincubated for 15 mins followed by HDAC-Glo substrate addition measured after 35 mins by […] relative to control; type: protein assay
[9] = molecular target: Histone deacetylase 1 (Homo sapiens) (UniProt Q13547); assay: Inhibition of HDAC1 in human HeLa-S3 cell lysates assessed as remaining activity at 1.6 x 10^-4 M preincubated for 15 mins followed by HDAC-Glo substrate addition measured after 30 to 40 mins by […] relative to control; how it was run: as §3
[10] = molecular target: Histone deacetylase 2 (Homo sapiens) (UniProt Q92769); assay: Inhibition of HDAC2 in human HeLa-S3 cell lysates assessed as remaining activity at 1.6 x 10^-4 M preincubated for 15 mins followed by HDAC-Glo substrate addition measured after 30 to 40 mins by […] relative to control; how it was run: as §2
[11] = molecular target: Histone deacetylase 1 (Homo sapiens) (UniProt Q13547); assay: Inhibition of HDAC1 in human HeLa-S3 cell lysates assessed as remaining activity at 4 x 10^-5 M preincubated for 15 mins followed by HDAC-Glo substrate addition measured after 30 to 40 mins by […] relative to control; how it was run: as §3
[12] = molecular target: Histone deacetylase 3 (Homo sapiens) (UniProt O15379); assay: Inhibition of HDAC3 in human HeLa-S3 cell lysates assessed as remaining activity at 8 x 10^-5 M preincubated for 15 mins followed by HDAC-Glo substrate addition measured after 30 to 40 mins by […] relative to control; how it was run: as §1
[13] = molecular target: Histone deacetylase 3 (Homo sapiens) (UniProt O15379); assay: Inhibition of HDAC3 in human HeLa-S3 cell lysates assessed as remaining activity at 1.6 x 10^-4 M preincubated for 15 mins followed by HDAC-Glo substrate addition measured after 30 to 40 mins by […] relative to control; how it was run: as §1
[14] = molecular target: Histone deacetylase 1 (Homo sapiens) (UniProt Q13547); assay: Inhibition of HDAC1 in human HeLa-S3 cell lysates assessed as remaining activity at 1 x 10^-5 M preincubated for 15 mins followed by HDAC-Glo substrate addition measured after 30 to 40 mins by fluorimetric method relative to control; how it was run: as §3
[15] = molecular target: Histone deacetylase 1 (Homo sapiens) (UniProt Q13547); assay: Inhibition of HDAC1 in human HeLa-S3 cell lysates assessed as remaining activity at 8 x 10^-5 M preincubated for 15 mins followed by HDAC-Glo substrate addition measured after 30 to 40 mins by […] relative to control

Histone deacetylase 1 (Homo sapiens), sequence (Q13547 whole entry): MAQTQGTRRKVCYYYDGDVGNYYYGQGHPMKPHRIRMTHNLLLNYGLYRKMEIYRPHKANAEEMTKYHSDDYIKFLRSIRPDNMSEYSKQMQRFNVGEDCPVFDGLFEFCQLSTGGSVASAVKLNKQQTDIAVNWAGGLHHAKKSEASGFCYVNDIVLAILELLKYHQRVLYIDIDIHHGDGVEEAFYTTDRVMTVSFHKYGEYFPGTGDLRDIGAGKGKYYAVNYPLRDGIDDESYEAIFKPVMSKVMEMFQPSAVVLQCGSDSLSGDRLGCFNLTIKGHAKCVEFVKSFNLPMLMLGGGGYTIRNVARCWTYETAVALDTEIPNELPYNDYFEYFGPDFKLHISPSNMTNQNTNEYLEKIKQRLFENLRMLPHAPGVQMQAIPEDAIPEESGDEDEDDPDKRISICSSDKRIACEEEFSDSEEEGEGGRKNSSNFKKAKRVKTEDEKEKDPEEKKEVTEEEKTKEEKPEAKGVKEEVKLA
Histone deacetylase 3 (Homo sapiens), sequence (O15379 whole entry): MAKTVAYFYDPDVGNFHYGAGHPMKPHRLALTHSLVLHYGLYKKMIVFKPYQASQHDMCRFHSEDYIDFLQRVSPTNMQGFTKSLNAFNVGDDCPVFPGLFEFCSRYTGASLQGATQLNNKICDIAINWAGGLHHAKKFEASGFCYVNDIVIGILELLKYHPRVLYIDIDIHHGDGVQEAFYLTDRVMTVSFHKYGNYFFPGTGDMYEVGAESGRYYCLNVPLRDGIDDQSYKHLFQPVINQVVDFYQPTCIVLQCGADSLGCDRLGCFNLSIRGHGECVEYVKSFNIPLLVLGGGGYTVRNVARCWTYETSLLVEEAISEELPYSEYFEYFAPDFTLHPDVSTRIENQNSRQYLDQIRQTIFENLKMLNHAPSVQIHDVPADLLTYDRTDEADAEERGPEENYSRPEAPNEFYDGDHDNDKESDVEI
Histone deacetylase 2 (Homo sapiens), sequence (Q92769 whole entry, canonical isoform): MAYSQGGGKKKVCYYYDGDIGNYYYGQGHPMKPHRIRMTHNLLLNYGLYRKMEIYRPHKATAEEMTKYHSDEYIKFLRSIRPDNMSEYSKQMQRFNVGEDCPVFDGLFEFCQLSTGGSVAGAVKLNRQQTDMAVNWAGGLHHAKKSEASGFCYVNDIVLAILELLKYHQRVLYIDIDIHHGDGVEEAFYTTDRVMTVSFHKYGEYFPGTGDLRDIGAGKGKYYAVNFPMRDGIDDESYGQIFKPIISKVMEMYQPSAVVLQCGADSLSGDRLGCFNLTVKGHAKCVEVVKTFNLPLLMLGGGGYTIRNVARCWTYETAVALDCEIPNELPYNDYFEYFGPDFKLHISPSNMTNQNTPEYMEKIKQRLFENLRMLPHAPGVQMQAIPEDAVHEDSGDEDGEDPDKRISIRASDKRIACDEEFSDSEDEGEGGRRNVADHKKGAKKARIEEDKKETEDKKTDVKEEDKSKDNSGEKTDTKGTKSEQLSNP

IC50 (Histone deacetylase) [µM] | Activity [1] [%] | Activity [2] [%] | Activity [3] [%] | Activity [4] [%] | Activity [5] [%] | Activity [6] [%] | Activity [7] [%] | Activity [8] [%] | Activity [9] [%] | Activity [10] [%] | Activity [11] [%] | Activity [12] [%] | Activity [13] [%] | Activity [14] [%] | Activity [15] [%] | SMILES
14 |  |  |  |  |  |  |  |  |  |  |  |  |  |  |  | CCC(CCCC(=O)Nc1ccccc1)CCC(=O)NO (configuration not stated)
60 | 56 | 42 | 31 | 46 | 73 | 67 | 88 | 87 | 13 | 16 | 46 | 25 | 5 | 83 | 26 | CCCCCCC(CCCC(=O)Nc1ccccc1)CCC(=O)NO (configuration not stated)
 | 67 | 48 | 37 | 56 | 74 | 68 | 76 |  | 17 | 22 | 50 | 33 | 15 | 84 | 32 | O=C(CC[C@H](CCCC(=O)Nc1ccccc1)Cc1ccccc1)NO
62 | 63 | 55 | 27 | 47 | 60 | 58 | 87 | 88 | 16 | 20 | 44 | 33 | 19 | 75 | 27 | O=C(CCC(CCCC(=O)Nc1ccccc1)Cc1ccccc1)NO (racemic)

Reference: ChEMBL document CHEMBL4251567 (Eur J Med Chem, 2018)
